Active and inactive are the calls of the source.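 The calls were made as follows: active = IC50 of 10 µM or lower; inactive = IC50 above 10 µM.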
What follows are compounds tested against ADP-ribosylation factor GTPase-activating protein 1 (Rattus norvegicus) (UniProt Q62848) (assay: IC50 of ARFGAP1-driven ARF1 GTPase inhibition – biochemical, fluorescence polarization, round 000, late-stage follow-up (AID 743243)). Conditions: ARFGAP1-stimulated ARF1 GTP hydrolysis, GDP fluorescence polarization.
Method in brief: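 Test system – purified His6-tagged rat Arfgap1 GAP domain (residues 1-136) · Doses – triplicate series, top 165 µM · Schedule – 20 min enzyme-compound preincubation, then 120 min GTPase reaction, 25 °C · Signal – FP GDP tracer-antibody displacement, 620/688 nm · Controls – wells without Arfgap1 as full-inhibition reference · Replicates – each compound dose series run in triplicate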

ADP-ribosylation factor GTPase-activating protein 1 (Rattus norvegicus), sequence (Q62848 1-136 limits assumed): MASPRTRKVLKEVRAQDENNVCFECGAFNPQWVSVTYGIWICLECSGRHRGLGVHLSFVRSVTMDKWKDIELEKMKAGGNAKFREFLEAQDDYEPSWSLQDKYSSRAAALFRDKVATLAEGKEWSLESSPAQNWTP

IC50	Compound
> 165 µM (inactive)	Cc1ccc(CNc2nc3c(-c4cccc(F)c4)nnn3c3cc(Cl)ccc23)cc1
> 165 µM (inactive)	O=C(COC(=O)c1ccc2c(c1)C(=O)N(c1cccc(Cl)c1Cl)C2=O)c1ccc(F)cc1
> 165 µM (inactive)	O=C(NCc1ccco1)c1ccc2c(c1)C(=O)N(c1ccc(C(=O)c3ccccc3)cc1)C2=O
> 165 µM (inactive)	Fc1cccc(-c2nnn3c2nc(NCCc2ccc(Cl)cc2)c2ccccc23)c1
> 165 µM (inactive)	COc1cccc(C(=O)COC(=O)c2ccc3c(c2)C(=O)N(c2ccc(F)cc2)C3=O)c1
2.13 µM	O=C(COC(=O)c1ccc2c(c1)C(=O)N(c1cccc3ncccc13)C2=O)c1ccc(Cl)cc1
> 165 µM (inactive)	COc1cccc(C(=O)COC(=O)c2ccc3c(c2)C(=O)N(c2cccc(C(F)(F)F)c2)C3=O)c1
> 165 µM (inactive)	O=C1c2ccccc2C(=O)N1c1cccc2ncccc12
> 165 µM (inactive)	Cc1ccc(Oc2ccc3c(c2)C(=O)N(c2cccc4ncccc24)C3=O)cc1C
> 165 µM (inactive)	O=C1c2cc(Cl)c(Cl)cc2C(=O)N1c1cccc2ncccc12
inactive	Cc1cccc(-c2nnn3c2nc(NCCc2ccc(S(N)(=O)=O)cc2)c2ccccc23)c1
> 165 µM (inactive)	COc1ccccc1Oc1ccc2c(c1)C(=O)N(c1cccc3ncccc13)C2=O
> 165 µM (inactive)	Cc1ccc(N2C(=O)c3ccc(C(=O)OCC(=O)C(C)(C)C)cc3C2=O)cc1
> 165 µM (inactive)	COc1ccccc1N1C(=O)c2ccc(C(=O)OCC(=O)c3ccc(Br)cc3)cc2C1=O
inactive	NS(=O)(=O)c1ccc(CCNc2nc3c(-c4ccc(Cl)cc4)nnn3c3ccccc23)cc1
> 165 µM (inactive)	Fc1cccc(-c2nnn3c2nc(NCc2ccc4c(c2)OCO4)c2ccccc23)c1
> 165 µM (inactive)	Cc1ccc(C(=O)C(C)OC(=O)c2ccc3c(c2)C(=O)N(c2cccc(Cl)c2Cl)C3=O)cc1 (stereo not drawn)
> 165 µM (inactive)	Cc1ccc(C(=O)COC(=O)c2ccc3c(c2)C(=O)N(c2cccc4ncccc24)C3=O)cc1
> 165 µM (inactive)	CCCOC(=O)c1ccc2c(c1)C(=O)N(c1cccc3ccccc13)C2=O
> 165 µM (inactive)	COc1ccc(CNc2nc3c(-c4cccc(F)c4)nnn3c3cc(Cl)ccc23)cc1
> 165 µM (inactive)	O=C(COC(=O)c1ccc2c(c1)C(=O)N(c1ccccc1Cl)C2=O)c1ccc(Br)cc1
> 165 µM (inactive)	O=C(COC(=O)c1ccc2c(c1)C(=O)N(c1cc(C(F)(F)F)ccc1Cl)C2=O)c1ccccc1
> 165 µM (inactive)	O=C(COC(=O)c1ccc2c(c1)C(=O)N(c1cccc(Cl)c1Cl)C2=O)c1ccccc1
> 165 µM (inactive)	O=C(NCC1CCCO1)c1ccc2c(c1)C(=O)N(c1cccc3ccccc13)C2=O (stereo not drawn)

IC50	Compound
> 165 µM (inactive)	Cc1ccc(N2C(=O)c3ccc(C(=O)N4c5ccccc5CC4C)cc3C2=O)cc1 (stereo not drawn)
> 165 µM (inactive)	Cc1ccc(N2C(=O)c3ccc(C(=O)N4CCN(Cc5ccccc5)CC4)cc3C2=O)cc1
> 165 µM (inactive)	O=C(NCC1CCCO1)c1ccc2c(c1)C(=O)N(c1ccccc1-c1ccccc1)C2=O (stereo not drawn)
6.9 µM	NS(=O)(=O)c1ccc(CCNc2nc3c(-c4cccc(C(F)(F)F)c4)nnn3c3ccccc23)cc1
inactive	O=C1c2ccc(Oc3ccc(Br)cc3)cc2C(=O)N1c1cccc2ncccc12
> 165 µM (inactive)	Fc1cccc(-c2nnn3c2nc(NCCc2ccccc2)c2ccc(Cl)cc23)c1
> 165 µM (inactive)	CCOCCCNC(=O)c1ccc2c(c1)C(=O)N(c1ccc(Cn3cncn3)cc1)C2=O
> 165 µM (inactive)	Cc1cccc(Oc2ccc(N3C(=O)c4ccc(C(=O)OCC(=O)Nc5cccc(C)c5C)cc4C3=O)cc2)c1
inactive	COc1ccc(CNc2nc3c(-c4cccc(F)c4)nnn3c3ccccc23)cc1
> 165 µM (inactive)	Cc1ccc(C(=O)COC(=O)c2ccc3c(c2)C(=O)N(c2cccc4ccccc24)C3=O)cc1
inactive	NS(=O)(=O)c1ccc(CCNc2nc3c(-c4cccc(Cl)c4)nnn3c3ccccc23)cc1
> 165 µM (inactive)	O=C(NCCc1nc2ccccc2[nH]1)c1ccc2c(c1)C(=O)N(c1ccc(F)cc1)C2=O
> 165 µM (inactive)	O=C(COC(=O)c1ccc2c(c1)C(=O)N(c1cccc(C(F)(F)F)c1)C2=O)c1ccc(Cl)cc1
> 165 µM (inactive)	CC(C)(C)NC(=O)c1ccc2c(c1)C(=O)N(c1ccccc1-c1ccccc1)C2=O
> 165 µM (inactive)	Fc1cccc(-c2nnn3c2nc(NCCc2ccccc2)c2ccccc23)c1
> 165 µM (inactive)	O=C(OCC(=O)c1cccs1)c1ccc2c(c1)C(=O)N(c1cccc3ccccc13)C2=O
> 165 µM (inactive)	CC(CNc1nc2c(-c3cccc(F)c3)nnn2c2ccccc12)c1ccccc1 (stereo not drawn)
> 165 µM (inactive)	Cc1cccc(N2C(=O)c3ccc(C(=O)NC4CCCCC4)cc3C2=O)c1C
> 165 µM (inactive)	O=C(NC1CCCCC1)c1ccc2c(c1)C(=O)N(c1ccccc1-c1ccccc1)C2=O
> 165 µM (inactive)	CC(C)CNC(=O)c1ccc2c(c1)C(=O)N(c1ccccc1-c1ccccc1)C2=O
inactive	NS(=O)(=O)c1ccc(CCNc2nc3c(-c4cccc(F)c4)nnn3c3ccccc23)cc1
> 165 µM (inactive)	Cc1ccc(N2C(=O)c3ccc(C(=O)OCC(=O)c4ccccc4)cc3C2=O)c(C)c1
inactive	Cc1cccc(-c2nnn3c2nc(NCCc2ccc(S(N)(=O)=O)cc2)c2ccc(Cl)cc23)c1
> 165 µM (inactive)	COc1ccc(CCNc2nc3c(-c4cccc(F)c4)nnn3c3cc(Cl)ccc23)cc1OC

Reference: PubChem BioAssay AID743243 (The Scripps Research Institute Molecular Screening Center, 2013)
